Measurements taken from ChEMBL document CHEMBL5126673, “Inhibition of β-Amyloid Aggregation in Alzheimer's Disease: The Key Role of (Pro)electrophilic Warheads” (ACS Med Chem Lett, 2022).
Calls of active or inactive are those of the source. The rule behind the calls is not given here.

Legend:
[1] = biological target: T1, Amyloid-beta precursor protein (Homo sapiens, UniProt P05067); assay: Inhibition of HFIP-pretreated amyloid beta (1 to 42 ) (unknown origin) self aggregation at 50 uM after 24 hrs by thioflavin-T fluorescence method relative to control
T1 sequence (P05067 whole entry): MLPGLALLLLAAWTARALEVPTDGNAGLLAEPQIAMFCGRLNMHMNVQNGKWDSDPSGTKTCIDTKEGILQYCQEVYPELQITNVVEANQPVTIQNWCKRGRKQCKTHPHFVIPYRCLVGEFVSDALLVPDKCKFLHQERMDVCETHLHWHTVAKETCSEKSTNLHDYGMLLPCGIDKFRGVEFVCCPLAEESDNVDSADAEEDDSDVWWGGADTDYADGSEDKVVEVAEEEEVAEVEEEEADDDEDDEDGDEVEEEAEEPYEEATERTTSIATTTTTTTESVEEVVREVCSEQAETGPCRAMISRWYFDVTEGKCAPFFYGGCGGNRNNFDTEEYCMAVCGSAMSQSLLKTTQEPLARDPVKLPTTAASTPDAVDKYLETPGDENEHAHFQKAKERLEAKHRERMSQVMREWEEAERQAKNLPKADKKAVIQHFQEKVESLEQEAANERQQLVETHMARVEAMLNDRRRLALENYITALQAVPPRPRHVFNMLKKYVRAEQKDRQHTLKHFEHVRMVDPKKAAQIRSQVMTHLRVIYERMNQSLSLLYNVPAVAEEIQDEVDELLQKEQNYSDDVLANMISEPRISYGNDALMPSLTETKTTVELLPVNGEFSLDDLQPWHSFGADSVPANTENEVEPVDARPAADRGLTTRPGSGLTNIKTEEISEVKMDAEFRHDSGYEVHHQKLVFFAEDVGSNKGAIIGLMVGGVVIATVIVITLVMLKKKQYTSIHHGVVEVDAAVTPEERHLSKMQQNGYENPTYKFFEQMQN
How it was run: (§1)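 Self-aggregation of 50 μM Aβ42 was measured by ThT fluorescence. Single-point % inhibition used compound at 50 μM (1:1 with Aβ42). IC50 was determined where inhibition exceeded 50%. Values are the mean of two independent experiments, each run in duplicate, ± SEM.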

[2] = Electrochemical behavior of compound assessed as anodic peak for oxidation of catechol group in 0.2 M phosphate buffer using Ag/AgCl reference electrode by cyclic voltammetry; assay type: physicochemical
[3] = Electrochemical behavior of compound assessed as half wave redox potential in 0.2 M phosphate buffer using Ag/AgCl reference electrode by cyclic voltammetry; assay type: physicochemical
[4] = Reversible electrochemical behavior of compound assessed as cathodic peak for reconversion of ortho-benzoquinone in 0.2 M phosphate buffer using Ag/AgCl reference electrode by cyclic voltammetry; assay type: physicochemical
[5] = biological target: T1, Amyloid-beta precursor protein; assay: Inhibition of HFIP-pretreated amyloid beta (1 to 42 ) (unknown origin) self aggregation at 50 uM after 24 hrs by LC-MS/MS analysis relative to control
How it was run: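 Aβ42 at 50 μM incubated under the ThT assay conditions with or without compound at 50 μM (1:1). Residual monomeric Aβ42 was quantified by MS, and % inhibition was taken against compound-free samples.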

SH-SY5Y [6] = assay: Cytotoxicity against human SH-SY5Y cells assessed as reduction in cell viability at 5 to 10 uM measured after 24 hrs by MTT assay; assay type: toxicity, cell-based; details: dose 5-10 µM
How it was run: (§2)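 Human neuroblastoma SH-SY5Y cells were treated with compound at 5 and 10 μM for 24 h. Viability was read by MTT assay.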

[7] = biological target: T1, Amyloid-beta precursor protein; assay: Inhibition of HFIP-pretreated amyloid beta (1 to 42) (unknown origin) self aggregation after 24 hrs by thioflavin-T fluorescence method; how it was run: as §1
[8] = biological target: T1, Amyloid-beta precursor protein; assay: Inhibition of HFIP-pretreated amyloid beta (1 to 42 ) (unknown origin) self aggregation assessed as increase in protein oxidation at 50 uM after 24 hrs by LC-MS/MS analysis
How it was run: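 Aβ42 incubated with or without compound at an equimolar level under the ThT assay conditions. Oxidized Aβ42 was followed by MS as the ratio of the oxidized-Aβ42 signal to the reserpine internal-standard signal, plotted against incubation time.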

[9] = biological target: T1, Amyloid-beta precursor protein; assay: Binding affinity to HFIP-pretreated amyloid beta (1 to 42) (unknown origin) assessed as lys16-adduct formation by measuring increase in molecular mass at 50 uM measured up to 6 hrs by LC-MS/MS analysis
How it was run: (§3)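 Aβ42 at 50 μM co-incubated with test compound at 50 μM (1:1) under the ThT assay conditions. Deconvoluted mass spectra were taken at 0, 6 and 24 h. Adducts were scored as new higher-mass species, i.e. mass increments over Aβ42.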

[10] = biological target: T1, Amyloid-beta precursor protein; assay: Binding affinity to HFIP-pretreated amyloid beta (1 to 42) (unknown origin) assessed as lys16-adduct formation by measuring increase in molecular mass at 50 uM measured at 24 hrs by LC-MS/MS analysis; how it was run: as §3
SH-SY5Y [11] = assay: Cytotoxicity against human SH-SY5Y cells assessed as reduction in cell viability at 10 uM measured after 24 hrs by MTT assay relative to control; assay type: toxicity, cell-based; how it was run: as §2

Molecule `CCCSC(=O)/C=C/c1cc(O)cc(O)c1` has an inhibition [1] of under 10%, an Ep [2] of 0.76 V and an Activity [3] of 0.66 V. For the same molecule, the Activity [4] was “Active”, the inhibition [5] was under 10% and the Activity (SH-SY5Y [6]) was “Non-Toxic”.
`CCCSC(=O)/C=C/c1ccc(O)c(O)c1` gave an inhibition [1] of over 90%, an IC50 [7] of 3.99 µM and an Ep [2] of 0.19 V. For the same molecule, the Activity [3] was 0.1 V, the Activity [4] was “Active” and the Activity (SH-SY5Y [6]) was “Non-Toxic”.
In the case of `CCCSC(=O)/C=C/c1cc(O)ccc1O`, the inhibition [8] is reported as “Active”, the inhibition [1] is reported as over 90% and the Ep [2] is reported as 0.32 V. For the same molecule, the Activity [3] was 0.1 V, the Activity [4] was “Active” and the Activity [9] was 232 Da. It also gave an Activity [10] of 268 Da, an inhibition [5] of 43.6% and an Activity (SH-SY5Y [11]) of over 50%.
